Data on 14 compounds can be found in ChEMBL document CHEMBL1153620 (Eur J Med Chem, 2009).

The term inhibition in vivo denotes how much of the control response was suppressed. Broadly, the IC50 is the concentration needed to halve the response being measured.

Series [1] has as its system Rattus norvegicus. The series is described as follows: Antiinflammatory activity in rat assessed as inhibition of carrageenan-induced paw edema at 10 mg/kg, po. It counts as functional. The procedure, abridged:
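Rats, six per group, received the drug suspended in 1% CMC orally 30 min before carrageenan; one group served as control. Carrageenan was given as 0.05 mL of 1% w/v in 0.9% saline under the plantar aponeurosis of the right hind paw.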
In general terms: The carrageenan paw model is a standard test of acute inflammation.

The subject of series [2] is Mus musculus. The series is described as follows: Analgesic activity in albino mouse inhibition of acetic acid-induced writhing response at 10 mg/kg, po. The class given is functional. Also on record: scale not given: the % may be the effect or the level left. (In general: An intraperitoneal irritant provokes the stretching counted in writhing tests.)
Series [3] concerns Rattus norvegicus. The series is described as follows: Gastrointestinal toxicity in albino rat assessed as ulcerogenic indicates at dose 30 mg/kg, po. Particulars: in vivo.
Series [4] concerns Gastric mucosa. In words: Inhibition of lipid peroxidation assessed as malondialdehyde level per 100 mg of gastric mucosa isolated from albino rat at dose 30 mg/kg, po.
In series [5] the target is T1, Prostaglandin G/H synthase 1 (Ovis aries, UniProt P05979).
T1 sequence (P05979 whole entry): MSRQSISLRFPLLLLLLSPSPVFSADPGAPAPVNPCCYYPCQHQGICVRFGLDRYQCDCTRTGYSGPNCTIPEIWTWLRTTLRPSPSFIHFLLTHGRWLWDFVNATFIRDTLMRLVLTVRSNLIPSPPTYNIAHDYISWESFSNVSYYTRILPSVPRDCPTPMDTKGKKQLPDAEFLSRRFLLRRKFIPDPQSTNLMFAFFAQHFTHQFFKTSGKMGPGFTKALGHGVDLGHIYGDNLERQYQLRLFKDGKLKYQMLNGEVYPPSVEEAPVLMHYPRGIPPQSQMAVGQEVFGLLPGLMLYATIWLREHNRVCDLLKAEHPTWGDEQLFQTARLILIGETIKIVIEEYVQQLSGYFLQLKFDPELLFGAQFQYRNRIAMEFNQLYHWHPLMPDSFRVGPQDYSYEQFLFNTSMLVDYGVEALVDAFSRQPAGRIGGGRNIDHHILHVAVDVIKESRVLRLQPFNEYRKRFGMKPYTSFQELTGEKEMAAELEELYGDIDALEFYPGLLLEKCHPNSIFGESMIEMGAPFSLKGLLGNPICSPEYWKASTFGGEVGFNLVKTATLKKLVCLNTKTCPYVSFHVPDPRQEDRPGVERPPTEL
In words: Inhibition of ovine COX1 by enzyme-immuno assay.

With `CC(=O)Oc1ccccc1-c1nnc(CCC(=O)c2ccc(-c3ccccc3)cc2)o1`, the inhibition in vivo at 10 mg/kg in series [1] was determined as 43.7%. In series [2], the Activity turned out to be 56.3%. Besides, in series [3], the UI worked out at 0.7. Moreover, the MDA content at 30 mg/kg in series [4] came to 5.8 nmol MDA/100 mg tissue.
`Cc1ccc(-c2nnc(CCC(=O)c3ccc(-c4ccccc4)cc3)o2)cc1`: the inhibition in vivo at 10 mg/kg in series [1] worked out at 50%. The compound further returned an Activity in series [2] of 45.1%. In addition, the UI in series [3] was determined as 0.5. Further, the MDA content at 30 mg/kg in series [4] was found to be 5.8 nmol MDA/100 mg tissue.
In series [5], `COc1ccc(-c2nnc(CCC(=O)c3ccc(-c4ccccc4)cc3)o2)cc1OC` returned an IC50 of 54.1 µM. Also, the inhibition in vivo at 10 mg/kg in series [1] amounted to 62.5%. Further, the Activity in series [2] is reported as 57.3%. In series [4], the MDA content at 30 mg/kg came out at 4.9 nmol MDA/100 mg tissue.
For the compound `O=C(CCc1nnc(-c2ccccc2)o1)c1ccc(-c2ccccc2)cc1`, the inhibition in vivo at 10 mg/kg in series [1] is 43.7%. Moreover, in series [2], the Activity was found to be 51.3%. Further, in series [3], the UI is 0.4. Further, in series [4], the MDA content at 30 mg/kg came to 4.3 nmol MDA/100 mg tissue.
`O=C(CCc1nnc(-c2ccccc2Cl)o1)c1ccc(-c2ccccc2)cc1`: in series [1], the inhibition in vivo at 10 mg/kg worked out at 46.8%. In series [2], this compound showed an Activity of 66.1%. Moreover, the UI in series [3] is listed as 0.5. In series [4], the MDA content at 30 mg/kg is 5.7 nmol MDA/100 mg tissue.
`O=C(CCc1nnc(-c2ccc(Cl)cc2)o1)c1ccc(-c2ccccc2)cc1`: in series [1], the inhibition in vivo at 10 mg/kg was 53.1%. In series [2], this compound gave an Activity of 61.9%. Also, the UI in series [3] was found to be 0.6. In addition, the MDA content at 30 mg/kg in series [4] is 5.8 nmol MDA/100 mg tissue.
As to `O=C(CCc1nnc(Cc2ccccc2)o1)c1ccc(-c2ccccc2)cc1`, the inhibition in vivo at 10 mg/kg in series [1] amounted to 50%. The Activity in series [2] came out at 54.1%. Moreover, the UI in series [3] is 0.5. The MDA content at 30 mg/kg in series [4] was found to be 5.8 nmol MDA/100 mg tissue.
On to `O=C(CCc1nnc(COc2ccccc2)o1)c1ccc(-c2ccccc2)cc1`, for which the inhibition in vivo at 10 mg/kg in series [1] was determined as 53.1%. Besides, the Activity in series [2] is listed as 55.8%. Besides, in series [3], the UI was found to be 0.6. For the same compound, the MDA content at 30 mg/kg in series [4] came out at 5.8 nmol MDA/100 mg tissue.
Compound `COc1ccc(-c2nnc(CCC(=O)c3ccc(-c4ccccc4)cc3)o2)cc1` showed an IC50 in series [5] of 52.3 µM. Besides, the inhibition in vivo at 10 mg/kg in series [1] is 59.4%. Further, the Activity in series [2] amounted to 51.3%. For the same compound, the MDA content at 30 mg/kg in series [4] worked out at 6.1 nmol MDA/100 mg tissue.
On to `O=C(CCc1nnc(-c2ccc(F)cc2)o1)c1ccc(-c2ccccc2)cc1`, for which the inhibition in vivo at 10 mg/kg in series [1] is 53.1%. The compound further came in with an Activity in series [2] of 72.5%. Moreover, the UI in series [3] is 0.6. Besides, the MDA content at 30 mg/kg in series [4] worked out at 4.6 nmol MDA/100 mg tissue.
Turning to `O=C(CCc1nnc(COc2ccc3ccccc3c2)o1)c1ccc(-c2ccccc2)cc1`, in series [5], the 50% inhibitory concentration (IC50) is 48.4 µM. Also, the inhibition in vivo at 10 mg/kg in series [1] was 59.4%. This compound also yielded an Activity in series [2] of 68.6%. In addition, in series [4], the MDA content at 30 mg/kg was 5.9 nmol MDA/100 mg tissue.
For `O=C(CCc1nnc(-c2ccc([N+](=O)[O-])cc2)o1)c1ccc(-c2ccccc2)cc1`, in that order: 42.6 µM, 56.2%, 45.8% and 4.3 nmol MDA/100 mg tissue.
Turning to `O=C(O)Cc1ccccc1Nc1c(Cl)cccc1Cl` [DICLOFENAC], the inhibition in vivo at 10 mg/kg in series [1] came out at 65.6%. The same compound showed an Activity in series [2] of 70.3%. In series [4], the MDA content at 30 mg/kg was found to be 8.9 nmol MDA/100 mg tissue.
Take `O=C(O)CCC(=O)c1ccc(-c2ccccc2)cc1` [FENBUFEN]: the 50% inhibitory concentration (IC50) in series [5] is 3.9 µM. Besides, the inhibition in vivo at 10 mg/kg in series [1] was 56.3%. Moreover, the Activity in series [2] turned out to be 54.1%. Moreover, the MDA content at 30 mg/kg in series [4] stood at 6.8 nmol MDA/100 mg tissue.
